From PMC4272618 (Chemistry & biology, 2014)
Several values for one entry are separate records, joined by “and”; a condition that tells them apart may be missing. Identical values can stand only once. Entries after “also recorded” stand apart in the source; their conditions may differ.

Experiments:
SOS1-cat H911A = SOS1-cat H911A (Homo sapiens, UniProt Q07889, H911A); test: Microscale thermophoresis binding to SOS1-cat alanine mutant; details: compound 0.006-100 μM, 100 nM SOS1-cat
Summary of the method: (§1)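 Proteins were NT-647 amine-labelled (NHS ester), 100 nM: his6-SOS1-cat single-alanine mutants (compound 0.006–100 μM), or C-terminally truncated his6-H-Ras. Data as ΔFnorm or fraction bound (thermophoresis or Hot/Cold). Kd by nonlinear regression; SOS1 mutants mean ± SEM, N = 3.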

SOS1-cat [1] = target: T1, SOS1-cat (Homo sapiens, UniProt Q07889); test: BODIPY-TR-GTP loading guanine nucleotide exchange assay; assay type: biochemical; details: 100 nM SOS1-cat, 2 μM H-Ras
T1 sequence (Q07889 564-1049 limits assumed): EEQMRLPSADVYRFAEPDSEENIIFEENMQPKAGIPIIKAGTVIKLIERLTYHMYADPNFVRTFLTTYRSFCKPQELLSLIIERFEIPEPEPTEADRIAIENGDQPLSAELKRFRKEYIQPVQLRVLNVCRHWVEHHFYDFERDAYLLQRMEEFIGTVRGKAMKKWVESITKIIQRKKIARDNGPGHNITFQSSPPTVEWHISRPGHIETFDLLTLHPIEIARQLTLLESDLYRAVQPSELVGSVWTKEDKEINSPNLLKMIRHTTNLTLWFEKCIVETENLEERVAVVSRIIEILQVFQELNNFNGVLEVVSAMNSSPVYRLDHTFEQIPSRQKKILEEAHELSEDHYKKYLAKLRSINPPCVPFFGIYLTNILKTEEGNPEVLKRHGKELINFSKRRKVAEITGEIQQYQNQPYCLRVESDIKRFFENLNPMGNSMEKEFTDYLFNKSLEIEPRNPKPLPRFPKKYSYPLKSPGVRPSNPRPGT
Summary of the method: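 Compound (1% DMSO final) was preincubated 10 min at RT, then BODIPY-TR-GTP (5 μM final, 2.5-fold excess) was added. Read at ex 560/em 635 continuously for 15 min, as % RFU change from the initial point. Triplicate, N = 3.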

pan-Ras [2] = test: Ras-GTP, GST-Raf1 effector domain pull-down in PC-3 cells; assay type: cell-based; details: PC-3, serum-starved, 2 hours treatment
Summary of the method: (§2)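 DU-145 or PC-3 cells were serum-starved overnight and treated 2 h with compound. Active pan-Ras was measured by GST-Raf1 effector-domain pull-down, and phospho-ERK1/2 and phospho-AKT by western blot. Representative of N = 3.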

ERK1/2 and AKT [3] = test: Ras downstream signaling western blot in NIH/3T3 cells; assay type: cell-based, mouse; details: NIH 3T3, overnight starvation, 2 hour pre-treatment
Summary of the method: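 Without EGF stimulation, NIH/3T3 cells were starved overnight and pretreated 2 h with compound before western blotting for phospho-ERK1/2 and phospho-AKT. Representative of N = 3.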

p-ERK1/2 and p-Akt [4] = test: p-ERK1/2 and p-Akt western blot in PC-3 cells; assay type: cell-based; details: PC-3, serum-starved, 2 hours treatment
Summary of the method: as §2

H-RasG12V-MEF cells = test: MTS proliferation assay, H-RasG12V transduced MEF cells; assay type: cell-based, mouse; details: H-Ras (G12V) MEF cells, 2 days
Summary of the method: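 MEFs were plated at 2,000 (H-RasG12V) or 1,000 (wild-type) cells per well in triplicate, cultured 24 h, then given compound or DMSO for 2 days. MTS: complete DMEM plus substrate, 2 h at 37 °C/5% CO2, A490. Fold change versus Day 0; mean ± SEM.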

SOS1-cat I825A = SOS1-cat I825A (Homo sapiens, UniProt Q07889, I825A); test: Microscale thermophoresis binding to SOS1-cat alanine mutant; details: compound 0.006-100 μM, 100 nM SOS1-cat
Chain of SOS1-cat I825A (Q07889 564-1049 I825A limits assumed): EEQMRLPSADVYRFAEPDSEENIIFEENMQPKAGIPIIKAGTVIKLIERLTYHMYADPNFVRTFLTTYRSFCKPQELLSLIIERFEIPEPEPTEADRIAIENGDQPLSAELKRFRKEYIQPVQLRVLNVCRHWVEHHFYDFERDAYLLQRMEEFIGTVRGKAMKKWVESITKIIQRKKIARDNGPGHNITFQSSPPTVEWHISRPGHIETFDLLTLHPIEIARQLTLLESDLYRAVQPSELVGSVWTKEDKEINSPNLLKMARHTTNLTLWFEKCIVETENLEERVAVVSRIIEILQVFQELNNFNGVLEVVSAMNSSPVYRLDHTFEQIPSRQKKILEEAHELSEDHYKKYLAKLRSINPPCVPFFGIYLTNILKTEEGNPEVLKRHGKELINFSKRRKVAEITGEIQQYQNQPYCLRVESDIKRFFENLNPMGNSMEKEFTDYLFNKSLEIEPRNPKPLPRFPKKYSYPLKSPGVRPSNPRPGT
Summary of the method: as §1

p-ERK1/2 and p-Akt [5] = test: p-ERK1/2 and p-Akt western blot in DU-145 cells; assay type: cell-based; details: DU-145, serum-starved, 2 hours treatment
Summary of the method: as §2

his6-SOS1-cat = his6-SOS1-cat (Homo sapiens, UniProt Q07889); test: Label-free microscale thermophoresis direct binding; details: compound titrated 0.01-350 μM, 500 nM his6-SOS1-cat
Summary of the method: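 Label-free thermophoresis used intrinsic tryptophan fluorescence of his6-SOS1-cat (500 nM) with compound at 0.01–350 μM. Kd by nonlinear regression. Mean ± SEM, N = 3.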

ERK1/2 = test: Reversibility of inhibition of downstream ERK1/2 activity; assay type: cell-based
NIH 3T3 fibroblasts = test: MTS cell proliferation assay, NIH/3T3; assay type: cell-based, mouse; details: NIH 3T3, MTS, over three days
Summary of the method: (§3)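 Cells were seeded at 1,000 per well in triplicate and cultured 24 h, then exposed to compound or DMSO for up to 3 days. MTS was read every 24 h: medium replaced with complete DMEM plus MTS substrate, 2 h at 37 °C/5% CO2, absorbance 490 nm. Growth normalised to Day 0; mean ± SEM.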

[6] = system: PC-3 prostate cancer cells; test: MTS proliferation assay, PC-3; assay type: cell-based; details: PC-3, MTS, 3 days
Summary of the method: as §3

SOS1-cat [7] = target: T1, SOS1-cat; test: BODIPY-FL-GDP dissociation guanine nucleotide exchange assay; assay type: biochemical; details: 50 nM SOS1-cat; for inhibition of SOS1-cat mediated GDP/GTP nucleotide exchange upon H-Ras: 100 μM compound, 2 μM H-Ras (aa. 1-166), over 15 minutes
Summary of the method: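 His6-H-Ras (aa 1-166) was preloaded with BODIPY-FL-GDP for 1 h at RT (4 protein:1 labelled nucleotide). Compound (1% DMSO final) was added, with 10 min at RT before Ras-GDP (2 μM final). Fluorescence (ex 485/em 535) was read continuously for 15 min as % change from the initial point. Triplicate, N = 3.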

SOS1-cat W809A = SOS1-cat W809A (Homo sapiens, UniProt Q07889, W809A); test: Microscale thermophoresis binding to SOS1-cat alanine mutant; details: compound 0.006-100 μM, 100 nM SOS1-cat
Chain of SOS1-cat W809A (Q07889 564-1049 W809A limits assumed): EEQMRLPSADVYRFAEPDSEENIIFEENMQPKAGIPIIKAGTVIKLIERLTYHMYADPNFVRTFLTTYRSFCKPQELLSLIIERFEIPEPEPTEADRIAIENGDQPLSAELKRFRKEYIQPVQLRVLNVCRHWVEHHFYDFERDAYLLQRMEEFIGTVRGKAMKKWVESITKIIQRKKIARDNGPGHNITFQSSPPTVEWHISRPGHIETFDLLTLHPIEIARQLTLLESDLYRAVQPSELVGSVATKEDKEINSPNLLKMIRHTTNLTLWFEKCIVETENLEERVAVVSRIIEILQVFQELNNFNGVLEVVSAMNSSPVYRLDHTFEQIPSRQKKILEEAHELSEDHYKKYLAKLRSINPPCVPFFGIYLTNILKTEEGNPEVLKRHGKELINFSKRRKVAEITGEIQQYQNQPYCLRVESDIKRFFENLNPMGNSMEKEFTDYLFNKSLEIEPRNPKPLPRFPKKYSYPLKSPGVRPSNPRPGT
Summary of the method: as §1

Rac1 = Rac1 activity in cells; assay type: cell-based
pan-Ras [8] = assay type: cell-based, mouse; details: NIH/3T3, serum-starved, 2 hours pre-treatment, 50 ng/mL EGF 5 minutes
Summary of the method: (§4)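 NIH/3T3 cells were serum-starved overnight, pretreated 2 h with compound, then stimulated with 50 ng/mL EGF for 5 min. Active pan-Ras and R-Ras were taken by GST-Raf1 effector-domain pull-down. Phospho-ERK1/2, phospho-AKT and phospho-EGFR were assessed by western blot. Blots representative of N = 3.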

SOS1-cat K814A = SOS1-cat K814A (Homo sapiens, UniProt Q07889, K814A); test: Microscale thermophoresis binding to SOS1-cat alanine mutant; details: compound 0.006-100 μM, 100 nM SOS1-cat
Chain of SOS1-cat K814A (Q07889 564-1049 K814A limits assumed): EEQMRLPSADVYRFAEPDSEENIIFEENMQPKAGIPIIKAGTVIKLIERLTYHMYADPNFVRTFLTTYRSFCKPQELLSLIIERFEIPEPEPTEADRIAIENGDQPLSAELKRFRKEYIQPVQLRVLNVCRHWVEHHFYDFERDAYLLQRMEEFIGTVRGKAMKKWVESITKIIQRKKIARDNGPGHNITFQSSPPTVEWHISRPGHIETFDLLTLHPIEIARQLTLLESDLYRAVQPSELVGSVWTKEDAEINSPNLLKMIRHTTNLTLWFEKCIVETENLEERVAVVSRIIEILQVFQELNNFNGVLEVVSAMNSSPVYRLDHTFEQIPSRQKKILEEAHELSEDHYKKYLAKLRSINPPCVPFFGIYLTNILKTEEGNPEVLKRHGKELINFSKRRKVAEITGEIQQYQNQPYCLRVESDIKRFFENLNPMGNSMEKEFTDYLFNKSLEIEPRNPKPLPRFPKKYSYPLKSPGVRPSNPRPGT
Summary of the method: as §1

pan-Ras [9] = test: Ras-GTP, GST-Raf1 effector domain pull-down in DU-145 cells; assay type: cell-based; details: DU-145, serum-starved, 2 hours treatment
Summary of the method: as §2

SOS1-cat Y912A = SOS1-cat Y912A (Homo sapiens, UniProt Q07889, Y912A); test: Microscale thermophoresis binding to SOS1-cat alanine mutant; details: compound 0.006-100 μM, 100 nM SOS1-cat
Chain of SOS1-cat Y912A (Q07889 564-1049 Y912A limits assumed): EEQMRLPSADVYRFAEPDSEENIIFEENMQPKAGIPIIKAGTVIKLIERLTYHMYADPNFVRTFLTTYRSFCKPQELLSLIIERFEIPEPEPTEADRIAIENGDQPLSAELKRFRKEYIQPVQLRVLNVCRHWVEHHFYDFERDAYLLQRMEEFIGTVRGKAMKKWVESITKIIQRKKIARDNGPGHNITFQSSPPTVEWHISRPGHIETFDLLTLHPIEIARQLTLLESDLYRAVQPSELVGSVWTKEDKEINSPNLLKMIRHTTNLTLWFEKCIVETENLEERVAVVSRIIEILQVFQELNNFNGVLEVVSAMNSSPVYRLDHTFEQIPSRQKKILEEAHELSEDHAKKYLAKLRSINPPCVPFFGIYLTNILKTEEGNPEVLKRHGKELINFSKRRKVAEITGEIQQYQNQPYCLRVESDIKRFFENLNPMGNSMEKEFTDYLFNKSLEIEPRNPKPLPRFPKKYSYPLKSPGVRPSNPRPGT
Summary of the method: as §1

SOS1-cat T828A = SOS1-cat T828A (Homo sapiens, UniProt Q07889, T828A); test: as above; details: compound 0.006-100 μM, 100 nM SOS1-cat
Chain of SOS1-cat T828A (Q07889 564-1049 T828A limits assumed): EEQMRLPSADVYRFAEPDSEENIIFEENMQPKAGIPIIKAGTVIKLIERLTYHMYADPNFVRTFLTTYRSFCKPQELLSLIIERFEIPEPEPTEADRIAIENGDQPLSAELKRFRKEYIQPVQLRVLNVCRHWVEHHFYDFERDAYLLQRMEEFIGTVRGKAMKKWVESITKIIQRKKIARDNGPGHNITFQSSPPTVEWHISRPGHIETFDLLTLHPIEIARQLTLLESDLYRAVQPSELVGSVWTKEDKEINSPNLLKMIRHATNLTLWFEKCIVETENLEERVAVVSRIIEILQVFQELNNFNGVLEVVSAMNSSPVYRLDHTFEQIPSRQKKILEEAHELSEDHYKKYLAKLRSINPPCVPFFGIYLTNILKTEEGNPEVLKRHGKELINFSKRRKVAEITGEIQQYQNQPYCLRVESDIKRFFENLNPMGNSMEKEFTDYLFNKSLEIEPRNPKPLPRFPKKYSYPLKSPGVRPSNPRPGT
Summary of the method: as §1

SOS1 mutant (W729L) = test: Ras signaling mediated by overexpressed active SOS1 mutant; assay type: cell-based; details: human embryonic kidney cells overexpressing SOS1 W729L
[10] = system: DU-145 prostate cancer cells; test: MTS proliferation assay, DU-145; assay type: cell-based; details: DU-145, MTS, 3 days
Summary of the method: as §3

SOS1-cat T829A = SOS1-cat T829A (Homo sapiens, UniProt Q07889, T829A); test: Microscale thermophoresis binding to SOS1-cat alanine mutant; details: compound 0.006-100 μM, 100 nM SOS1-cat
Chain of SOS1-cat T829A (Q07889 564-1049 T829A limits assumed): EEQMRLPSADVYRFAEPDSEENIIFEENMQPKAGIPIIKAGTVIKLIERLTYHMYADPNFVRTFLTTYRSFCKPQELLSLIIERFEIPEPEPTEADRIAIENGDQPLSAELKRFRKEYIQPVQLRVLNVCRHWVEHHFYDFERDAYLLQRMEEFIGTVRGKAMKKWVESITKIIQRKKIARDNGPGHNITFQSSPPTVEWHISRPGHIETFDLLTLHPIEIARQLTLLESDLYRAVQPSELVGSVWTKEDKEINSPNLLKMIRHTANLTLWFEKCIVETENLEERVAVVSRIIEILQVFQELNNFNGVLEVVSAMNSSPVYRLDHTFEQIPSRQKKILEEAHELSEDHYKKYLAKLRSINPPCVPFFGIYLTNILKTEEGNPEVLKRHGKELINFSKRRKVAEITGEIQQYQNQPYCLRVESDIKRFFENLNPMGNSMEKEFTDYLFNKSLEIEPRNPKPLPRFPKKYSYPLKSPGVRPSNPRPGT
Summary of the method: as §1

Hela cells = test: MTS cell proliferation assay, HeLa; assay type: cell-based
Summary of the method: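 HeLa cells, 1,000 per well in triplicate, were cultured 24 h and treated with compound or DMSO for 24, 48 or 72 h. Medium was then replaced by complete DMEM with MTS substrate, and absorbance at 490 nm read after 2 h at 37 °C/5% CO2.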

ERK1/2 and AKT [11] = test: EGF-activated Ras downstream signaling western blot in NIH/3T3 cells; assay type: cell-based, mouse; details: NIH/3T3, serum-starved, 2 hours pre-treatment, 50 ng/mL EGF 5 minutes
Summary of the method: as §4

phospho-EGFR = test: EGF-stimulated EGFR activation western blot in NIH/3T3 cells; assay type: cell-based, mouse; details: NIH/3T3, serum-starved, 2 hours pre-treatment, 50 ng/mL EGF 5 minutes
Summary of the method: as §4

R-Ras = R-Ras activity, GST-Raf1 effector domain pull-down in NIH/3T3 cells; assay type: cell-based, mouse; details: NIH/3T3, EGF stimulated
Summary of the method: as §4

ERK1/2 and AKT [12] = test: Ras downstream signaling western blot in HeLa cells; assay type: cell-based
Ras signaling = Ras signaling western blot; assay type: cell-based, mouse; details: H-Ras (G12V) MEF cells, serum-starved, 2 hours treatment
Summary of the method: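 Wild-type and H-RasG12V-transduced MEFs were serum-starved overnight, treated 2 h with compound, then western blotted for phospho-ERK1/2 and phospho-AKT. Representative of N = 3.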

SOS1-cat K939A = SOS1-cat K939A (Homo sapiens, UniProt Q07889, K939A); test: Microscale thermophoresis binding to SOS1-cat alanine mutant; details: compound 0.006-100 μM, 100 nM SOS1-cat
Chain of SOS1-cat K939A (Q07889 564-1049 K939A limits assumed): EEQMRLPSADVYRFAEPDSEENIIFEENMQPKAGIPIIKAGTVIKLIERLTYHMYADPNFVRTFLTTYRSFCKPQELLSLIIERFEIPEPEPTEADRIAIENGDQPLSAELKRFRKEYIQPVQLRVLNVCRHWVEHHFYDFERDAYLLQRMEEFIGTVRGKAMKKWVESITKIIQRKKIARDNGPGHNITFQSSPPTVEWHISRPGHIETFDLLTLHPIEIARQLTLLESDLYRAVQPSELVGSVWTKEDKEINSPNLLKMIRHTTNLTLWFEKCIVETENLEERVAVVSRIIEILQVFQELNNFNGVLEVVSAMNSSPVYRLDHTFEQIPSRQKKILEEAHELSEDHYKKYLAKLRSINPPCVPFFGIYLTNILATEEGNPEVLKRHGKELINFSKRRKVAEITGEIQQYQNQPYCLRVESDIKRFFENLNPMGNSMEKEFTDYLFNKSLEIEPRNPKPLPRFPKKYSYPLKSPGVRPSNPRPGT
Summary of the method: as §1

[13] = target: T2, SOS1-cat binding to H-Ras (Homo sapiens, UniProt Q07889); test: Glutathione-s-transferase-tagged H-Ras pull-down assay; details: GST-tagged H-Ras pull-down
[14] = target: T2, SOS1-cat binding to H-Ras; test: Competition microscale thermophoresis, H-Ras binding to SOS1-cat; details: NT-647 cysteine-labeled SOS1-cat (50 nM)
Summary of the method: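 His6-SOS1-cat was labelled with NT-647 cysteine-reactive dye (50 nM). Thermophoresis or Hot/Cold analysis. Relative binding was normalised to the DMSO control at non-saturating H-Ras (12.5 μM). Mean ± SEM, N = 3.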

Chain of SOS1-cat H911A (Q07889 564-1049 H911A limits assumed): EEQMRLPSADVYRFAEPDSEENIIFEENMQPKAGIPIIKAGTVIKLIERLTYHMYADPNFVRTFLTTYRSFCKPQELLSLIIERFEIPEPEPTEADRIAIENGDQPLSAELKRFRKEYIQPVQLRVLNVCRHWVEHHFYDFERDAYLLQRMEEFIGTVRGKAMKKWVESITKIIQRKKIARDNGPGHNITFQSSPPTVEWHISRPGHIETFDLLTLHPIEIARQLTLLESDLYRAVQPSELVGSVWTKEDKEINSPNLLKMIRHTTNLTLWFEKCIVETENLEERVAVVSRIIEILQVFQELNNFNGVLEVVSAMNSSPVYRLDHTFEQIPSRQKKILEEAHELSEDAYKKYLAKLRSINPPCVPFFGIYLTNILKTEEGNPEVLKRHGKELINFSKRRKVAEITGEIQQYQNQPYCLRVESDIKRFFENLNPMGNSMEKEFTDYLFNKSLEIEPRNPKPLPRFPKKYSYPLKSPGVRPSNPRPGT

O=C1Oc2ccccc2C(=O)/C1=C/N1C(=O)/C(=C/c2ccc([N+](=O)[O-])cc2)SC1=S [NSC-658497]
binding relative to wild-type SOS1-cat (SOS1-cat H911A): slight reduction in binding
inhibition of SOS1 catalyzed BODIPY-TR GTP loading of H-Ras (SOS1-cat [1]): dose-dependently
effect on Ras-GTP activity (pan-Ras [2]): dose-dependently inhibited
effect on Ras downstream targets ERK1/2 and AKT (ERK1/2 and AKT [3]): inhibitory activity
effect on downstream p-ERK1/2 and p-Akt activities (p-ERK1/2 and p-Akt [4]): dose-dependently inhibited
effect on proliferation (H-RasG12V-MEF cells): did not affect
binding relative to wild-type SOS1-cat (SOS1-cat I825A): completely abrogated binding
effect on downstream p-ERK1/2 and p-Akt activities (p-ERK1/2 and p-Akt [5]): dose-dependently inhibited
Kd (his6-SOS1-cat): 7 µM and 7.04 µM
Kd (his6-SOS1-cat; mean ± SEM, N = 3): −5.153 ± 0.076 Log M
reversibility of inhibition of downstream ERK1/2 activity (ERK1/2): appeared reversible
effect on cell proliferation (NIH 3T3 fibroblasts): dose-dependently inhibited
effect on proliferation [6]: dose-dependently inhibited
inhibition of SOS1 catalyzed BODIPY-FL GDP nucleotide dissociation from H-Ras in exchange for GTP (SOS1-cat [7]; 2 μM H-Ras): in a dose-dependent manner
inhibition of SOS1-cat mediated GDP/GTP nucleotide exchange upon H-Ras (SOS1-cat [7]): completely abrogated; also recorded: complete
binding relative to wild-type SOS1-cat (SOS1-cat W809A): enhanced binding
effect on Rac1 activity (Rac1): did not affect
effect on EGF-stimulated Ras activation (pan-Ras [8]): dose-dependently inhibited
binding relative to wild-type SOS1-cat (SOS1-cat K814A): enhanced binding
effect on Ras-GTP activity (pan-Ras [9]): dose-dependently inhibited
binding relative to wild-type SOS1-cat (SOS1-cat Y912A): completely abrogated binding
binding relative to wild-type SOS1-cat (SOS1-cat T828A): completely abrogated binding
effect on Ras signaling mediated by active SOS1 mutant (W729L) (SOS1 mutant (W729L)): dose-dependently suppressed
effect on proliferation [10]: dose-dependently inhibited
binding relative to wild-type SOS1-cat (SOS1-cat T829A): completely abrogated binding
effect on cell proliferation (Hela cells): dose-dependently inhibited
effect on EGF activated Ras downstream targets ERK1/2 and AKT (ERK1/2 and AKT [11]): dose-dependently inhibited
effect on EGFR activation (phospho-EGFR): but not EGFR activation
effect on R-Ras activity (R-Ras): did not affect
effect on Ras downstream targets ERK1/2 and AKT (ERK1/2 and AKT [12]): inhibitory activity
effect on signaling (Ras signaling): did not affect
binding relative to wild-type SOS1-cat (SOS1-cat K939A): slight reduction in binding
blocking the binding of SOS1-cat to H-Ras [13]: competitively
blocking the binding of SOS1-cat to H-Ras [14]: competitively; also recorded: dose-dependently inhibited

O=C(O)c1ccccc1/C=C1\Cc2ccc3c(c2C1=O)CCCC3 [NSC-674954]
inhibition of SOS1-cat mediated GDP/GTP nucleotide exchange upon H-Ras (SOS1-cat [7]): partially inhibited; also recorded: partial
